Measured values pooled from the literature.
Protocols differ between the studies behind these lines.
Target: Mitogen-activated protein kinase 8 (MAPK8, Homo sapiens, UniProt P45983)

Structure (SMILES) | test | setting | measurement | value
CN(C)C1CCN(CC#Cc2nn(C3CCCC3)c3nc(NCc4ccccc4)ncc23)C1 (stereo not shown) | enzyme activity, inhibitor, FRET | 0.1 µM | inhibition | 1%
NS(=O)(=O)c1cc(NC(=O)C2(c3ccccc3Cl)CC2)ccc1Oc1cccc(Cl)c1 | cell-free assay, competition with immobilised ligand | 1 µM | remaining binding | 100%
O=C1Nc2ccc(Cl)cc2C1=Cc1cc(Cl)c(O)c(Cl)c1 | cell-free assay | 0.5 µM | remaining signal | 82.8%
c1ccc(N2CCN(Cc3nc4ccccc4[nH]3)CC2)nc1 | binding, competition with immobilised ligand | 1 µM | remaining binding | 100%
CC(C)(O)[C@H]1CC[C@H](Nc2ccc3ncc(-c4cccc(C(F)(F)F)c4)n3n2)CC1 | enzyme activity, inhibitor | 1 µM | remaining activity | 107%
O=C(Nc1cnn(-c2csc(C(=O)NC3COC3)c2)c1)Nc1ccccc1Cl | enzyme activity, inhibitor | 5 µM | remaining activity | 57.6%
CCN1CCC2(CC1)NC(=O)c1c(c3ccc(Cl)c(Cl)c3n1C)C2C#N (racemic) | thermal stability, DSF | 10 µM | ΔTm | 0.6 °C
CCS(=O)(=O)c1cc2cc(C[C@](O)(CC(C)(C)c3ccc(F)cc3C(N)=O)C(F)(F)F)[nH]c2cn1 | cell-free assay, competition with immobilised ligand | 1 µM | remaining binding | 100%
O=C1NC(=O)c2cc(Nc3ccc(F)cc3)c(Nc3ccc(F)cc3)cc21 | cell-free assay | 0.5 µM | remaining signal | 91.4%
COc1cc(-c2cc(-c3ccc(N4CCNCC4)cc3)cnc2C)cc(OC)c1OC | enzyme activity, inhibitor | 0.1 µM | inhibition | 0%
Cn1c(=O)n(-c2ccc(C(C)(C)C#N)cc2)c2c3cc(-c4cnc5ccccc5c4)ccc3ncc21 | enzyme activity, inhibitor | 10 µM | remaining activity | 105%
CC(C)(C)c1nc2c(s1)c1nc(N)ncc1c1ccc(NS(=O)(=O)c3c(F)cccc3F)c(F)c12 | enzyme activity, inhibitor, radiometric | 1 µM | remaining activity | 75%
Oc1cccc(-c2nc(N3CCOCC3)c3oc4ncccc4c3n2)c1 | enzyme activity, inhibitor | 10 µM | remaining activity | 102%
Nc1nc(Nc2ccccc2)sc1C(=O)c1c(F)cccc1F | enzyme activity, inhibitor | 10 µM | remaining activity | 75%
FC(F)(F)Oc1cccc(-c2cnc3ccc(-c4ccncc4)nn23)c1 | enzyme activity, inhibitor, radiometric | 5 µM | activity vs control | 90%
CC(C)(O)c1cncc(-c2nc3ccc(F)cc3n2C2CC2)c1 | cell-free assay, competition with immobilised ligand | 1 µM | remaining binding | 100%
CNCc1ccc(-c2cc(-c3nc(-c4ccc(S(=O)(=O)C(C)C)cc4)cnc3N)on2)cc1 | enzyme activity, inhibitor | 0.4 µM | inhibition | 6%

Structure (SMILES) | test | setting | measurement | value
Cc1ccc(C(=O)Nc2ccc(CN3CCN(C)CC3)c(C(F)(F)F)c2)cc1C#Cc1cnc2cccnn12 | enzyme activity, inhibitor | 23.5 nM | remaining activity | 82%
COc1ccc2c(c1)O[C@H](c1ccc(OC)c(OC)c1)C[C@@H]2NC(=O)C1(c2ccc3c(c2)OC(F)(F)O3)CC1 | cell-free assay, competition with immobilised ligand | 1 µM | remaining binding | 96%
N#CC(c1ccnc(NCCc2cccnc2)n1)c1nc2ccccc2s1 (stereo not shown) | enzyme activity, inhibitor | 0.5 µM | remaining activity | 87.6%
CN1CCC2(CC1)NC(=O)c1c(c3ccc(Cl)c(Cl)c3n1C)C2C#N (racemic) | thermal stability, DSF | 10 µM | ΔTm | 0 °C
C=CC(=O)Nc1cc(Nc2nccc(Nc3cc(Cl)c(F)cc3C(C)(C)O)n2)c(OC)cc1N1CC[C@@H](N(C)C)C1 | enzyme activity, inhibitor | 1 µM | inhibition | -3%
CCC1(CC)NC(=O)c2c(c3ccc(Cl)c(Cl)c3n2C)C1C#N (stereo not shown) | thermal stability, DSF | 10 µM | ΔTm | 0.3 °C
COc1cc(Nc2cnc(C#N)c(O[C@H](C)CN(C)C)n2)ncc1-c1cnn(C)c1 | enzyme activity, inhibitor, radiometric | 10 µM | remaining activity | 93%
CN(c1ccnc(CNc2nc(Nc3ccc4c(c3)CC(=O)N4)ncc2C(F)(F)F)n1)S(C)(=O)=O | cell-free assay, competition with immobilised ligand | 1 µM | remaining binding | 65%
CN1CC(Oc2cnc(C#N)cc2-c2ccn3nc(NC(=O)C4CC4)cc3c2)C1 | enzyme activity, inhibitor | 1 µM | inhibition | -4%
CCCS(=O)(=O)Nc1ccc(F)c(C(=O)c2c[nH]c3ncc(-c4ccc(Cl)cc4)cc23)c1F | enzyme activity, inhibitor | 1 µM | inhibition | < 10%
Cn1c2c(c3ccc(Cl)c(Cl)c31)C(C#N)C1(CCOCC1)NC2=O (stereo not shown) | thermal stability, DSF | 10 µM | ΔTm | -0.1 °C
CSc1nc(C)c(-c2ccnc(Nc3ccc(N4CCOCC4)cc3)c2)[nH]1 | enzyme activity, inhibitor | 10 µM | inhibition | 88.6%
CN([C@@H]1CCc2c(CC(=O)O)c3ccccc3n2C1)S(=O)(=O)c1ccc(F)cc1 | cell-free assay, competition with immobilised ligand | 1 µM | remaining binding | 77%
Cn1c2c(c3ccc(Cl)c(Cl)c31)C(C#N)C1(CCCC1)NC2=O (stereo not shown) | thermal stability, DSF | 10 µM | ΔTm | 0.6 °C
CC1=C(C#N)C(c2ccc3c(c2)c(NC(=O)c2ccccc2C)nn3C)C(C#N)=C(C)N1 | cell-free assay, competition with immobilised ligand | 1 µM | remaining binding | 88%
Nc1nc(NC2CCCCC2)sc1C(=O)c1ccccc1 | enzyme activity, inhibitor | 10 µM | remaining activity | 60%
COc1cc2ncnc(Nc3ccc(Oc4ccccc4)cc3C)c2cc1OC | enzyme activity, inhibitor | 1 µM | inhibition | 1%
